Assay outcomes: PubChem, several laboratories
Sampled rows, rich in hits. Any-hit rate of the full collection: about 8.9%.
MT stabilize HCS = microtubule stabilization, imaging screen; HeLa tubulin immunostaining HCS, 24 h; share of cells brighter than vehicle mean+2SD; % tubulin-high responders, % at 10 µM; hit rate 0.83% among 200,000; AID 2205;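 active = plate Z-score above 3 for both tubulin-high and condensed-nucleus cell shares, with cell loss under 80%, at 10 µM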;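 also: anti alpha tubulin signal scored within the nucleus-defined area of each cell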
Dynein cargo inh = blocks dynein driven cargo transport along microtubules; 3617.4 mouse cells, GR-EGFP nuclear translocation imaging; test concentration mostly 20 µM; stimulated with dexamethasone, 1 µM; stronger effect = lower value; z-score, hits read low; hit rate 0.47% among 220,000;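 active = plate z-score of nuclear minus cytoplasmic receptor signal below a set negative limit, without overly bright fluorescence or cell loss, cut at about -3.5 in these data, passing the limit was not always enough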;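 also: z-score of nuclear minus cytoplasmic ring GR-EGFP intensity difference per well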
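medium = tetracycline-free induction medium containing charcoal-stripped FBS | probe or stimulus = dexamethasone, 1.0 µM final | timing = 48 h induction, then 1 h compound, then 30 min agonist, 37 °C | detection = automated 10x imaging of fixed Hoechst-stained cells | read-out basis = nuclear versus cytoplasmic GR-EGFP signal, averaged per well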
b-catenin transl = alters nuclear translocation of beta-catenin in HeLa cells; nuclear translocation activity, % at 5 µM; hit rate 0.3% among 190,000; AID 1665; immunofluorescence imaging;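 active = nuclear translocation activity above 50% at 5 µM, with a well cell count of 50 or more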;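 also: per-cell ratio of nuclear to cytoplasmic median beta-catenin stain intensity; plate controls were DMSO negative control for no effect and GSK-3 inhibitor IX positive control for full effect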
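assay system = human HeLa cells, endogenous beta-catenin | times = compound treatment 24 h, 37°C, 5% CO2 | detection = Anti-beta-catenin immunofluorescence on PFA-fixed, Triton-permeabilized cells, DAPI nuclei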
HSV augment = increases HSV replication in cells; maximum fold increase; HSV replication augmentation in cells, fold increase; hit rate 0.005% among 220,000; in the data active = maximum fold increase above about 1.5; tested in PC3 cells
L major viab = reduces viability of Leishmania major promastigotes; resazurin fluorescence viability; hit rate 9% among 200,000; inhibition, % at 10 µM; in the data active = inhibition above about 50%;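 also: promastigotes grown with compound for 44 hours at 28 °C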
An asterisk follows results filed as active; i = inactive; ? = inconclusive; nt = not tested or not shown.

SMILES	MT stabilize HCS	Dynein cargo inh	b-catenin transl	HSV augment	L major viab
CCOCCCNCc1cc(Br)ccc1OCc1ccccc1	3	-1.2	-4	i	83*
Cc1ccc(C)c2[nH]c(=O)c(CN(Cc3nnnn3C3CCCCC3)CC3CCCO3)cc12 (centres undefined)	2	-0.79	-2	i	100*
O=C(NCc1ccccc1)c1ccc(OC2CSC2)cc1	5	2.1	-1	i	-4
CNC(=S)N/N=C/c1cn(CCOc2ccc(OC)cc2)c2ccccc12	5	0.31	-2	nt	17
CC(C)c1onc(C(=O)N(C)Cc2ccccc2)c1[N+](=O)[O-]	1	-0.044	0	i	-6
CN1C(=O)/C(=C/c2cn(CC(=O)N3CCCCC3)c3ccccc23)c2ccccc21	1	0.029	0	i	86*
O=C(NC1CC2CCCC(C1)N2CC(=O)N1CCCc2ccccc21)C1CCCCC1 (centres undefined)	6	2.8	-2	i	57*
C=CCN1C2CCCC1CC(NC(=S)Nc1ccc(Cl)cc1)C2 (centres undefined)	3	-0.45	0	i	96*
Cc1ccc(C(c2c(C)nn(-c3ccccc3)c2N)c2c(C)nn(-c3ccccc3)c2N)cc1	2	-0.41	nt	i	95*
S=C(Nc1ccc(Cl)c(Cl)c1)NC1CCN(Cc2ccccc2)CC1	2	nt	-1	i	95*
COc1ccc(CCNC(=O)C2(C)CCC(=O)N2CCC(C)C)cc1OC (centres undefined)	1	1.5	1	i	17
Cc1nn(-c2ccccn2)c2nc(-c3cccs3)cc(C(=O)NCc3ccco3)c12	1	-0.71	nt	?	53*
O=C(Cc1ccc(Br)cc1)NCCc1ccc(Cl)cc1Cl	5	0.25	-4	i	-5
Cc1ccc(OCC(=O)N/N=C2/SCC(=O)N2Cc2ccccc2)cc1	2	0.88	-2	i	67*
Cc1ccc(NCCC(=O)c2ccc(Cl)cc2)cc1C	1	-0.42	3	i	5
CCOC(=O)Cc1nnc(NC(=O)c2ccco2)s1	5	1.6	-9	i	-2
Cc1nn(C)cc1CNCc1ccc(OCC(O)CN(C)Cc2ccccc2)cc1 (centres undefined)	3	0.78	-2	i	86*
Cc1cc(C(F)(F)F)n(-c2nc(C(=O)NN)cs2)n1	6	-0.44	-2	i	-8
O=C(N1CCN(c2cccc(Cl)c2)CC1)C1(c2cccs2)CCOCC1	3	1.3	-1	i	10
CC(NC(=O)c1ccc(Br)cc1)c1ccccc1 (centres undefined)	2	-0.81	nt	i	-2
O=C(NCc1ccccc1)c1cccc(NC(=O)c2ccco2)c1	3	-1.2	-1	i	98*
COCC(C)NC(=S)NC(=O)c1cc(S(=O)(=O)N2CCOCC2)ccc1C (centres undefined)	4	3	-3	i	-1
O=C(NC1CC2CCC(C1)N2Cc1ccco1)c1ccccc1 (centres undefined)	2	-0.092	-1	i	3
Cc1ccc(NC(=O)Cc2c[nH]c3ccccc23)cc1S(=O)(=O)N1CCCCCC1	2	-0.64	1	i	92*
CCC(=O)c1ccc(OCC(O)CNC(C)c2ccccc2)cc1 (centres undefined)	8	2.1	0	i	6
SMILES	MT stabilize HCS	Dynein cargo inh	b-catenin transl	HSV augment	L major viab
CC(C)(C)NC(=O)c1cccc(NC(=O)CSc2ccccc2)c1	1	-0.26	0	i	77*
O=C(NCc1ccco1)C1CC(c2ccccc2C(F)(F)F)=NO1 (centres undefined)	nt	0.79	4	i	nt
CCOC(=O)/C(C#N)=C\c1cn(C)c2ccccc12	2	-0.0015	-4	i	-5
Cc1ccc(S(=O)(=O)c2c(C)cc(C)nc2Cl)c(C)c1	2	2.8	1	i	101*
CC(C)(C)NC(=O)CSc1ncnc2c1nnn2Cc1ccccc1Cl	5	-2.9	-3	i	57*
c1ccc(N2CCN(c3nc(-c4ccccn4)nc4ccccc34)CC2)cc1	3	-0.8	4	i	100*
Cc1ccc(Nc2nc3c([nH]2)c(=O)[nH]c(=O)n3C)cc1	1	-0.6	nt	nt	-5
COc1ccccc1C(=O)Nc1nnc(-c2ccc(Cl)cc2)o1	nt	0.29	2	i	nt
Cc1[nH]n(-c2nc(-c3ccc(Cl)cc3)cs2)c(=O)c1N=Nc1ccc(O)cc1	6	-1.8	1	i	71*
COC(=O)N/N=C/C1=CCC2CC1C2(C)C (centres undefined)	3	0.5	2	i	58*
N#Cc1ccc(OCCOCCNC2CCCC2)cc1	2	0.88	1	i	81*
CN(Cc1ccccc1)S(=O)(=O)c1ccc(NS(=O)(=O)Cc2ccccc2)cc1	2	-0.094	nt	i	-1
Cc1ccc(C)c(NS(=O)(=O)c2cc(C(=O)NCc3ccco3)ccc2C)c1	3	2.4	-3	i	100*
COc1cc(CNCCN2CCOCC2)ccc1OCc1ccc(Cl)cc1Cl	4	0.73	0	i	100*
CN(C(=O)c1ccccc1)C1(C)CCS(=O)(=O)C1 (centres undefined)	2	-0.72	-4	i	-6
Cc1c(C#N)c(N=CN(C)C)c(C(=O)c2ccc(Br)cc2)n1-c1ccccc1	3	0.2	nt	i	100*
CCOc1ccc(NC(=O)CC2C(=O)N(c3cccc(OC)c3)C(=O)N2CCOC)cc1 (centres undefined)	nt	0.31	0	i	nt
O=C(N/N=C/c1nn(-c2ccccc2)cc1-c1ccc(Cl)cc1)c1ccncc1	3	0.4	6	i	60*
COc1ccc2cc(S(=O)(=O)N3CCCCCC3)ccc2c1	3	-0.59	1	i	57*
O=C(Nc1nc(-c2ccc(S(=O)(=O)N3CCCCCC3)cc2)cs1)c1ccccc1	3	-0.086	nt	i	12
COc1ccc(C(=O)NCCN2CCCC2)cc1OC	2	-0.025	2	i	-5
Cn1c(=O)c2c(nc(Oc3ccc4c(c3)OCO4)n2Cc2ccc(F)cc2)n(C)c1=O	3	-0.67	2	i	-3
O=C(/C=C/c1ccccc1Cl)NC(=S)Nc1ccccc1C(=O)NC1CCCCC1	3	-0.02	2	i	98*
O=C(N/N=C/c1ccccc1O)c1cc(=O)[nH]c2ccccc12	2	-0.045	-4	i	99*
COC(=O)CCc1n[nH]c(=O)[nH]c1=O	3	0.45	-1	i	-5
CCOC(=O)N1CCN(CC(O)COC2CC(C)CC(C)(C)C2)CC1 (centres undefined)	2	0.031	-7	i	93*
COc1cc(CNCCc2ccc(S(N)(=O)=O)cc2)ccc1OCC(=O)NC(C)(C)C	5	0.94	-2	i	-3
O=C(O)c1ccccc1OCc1ccccc1Br	4	0.96	-4	i	-1
